Data set [1] has as its target T1, Sodium- and chloride-dependent glycine transporter 1 (Homo sapiens, UniProt P48067).
T1 sequence (P48067 whole entry): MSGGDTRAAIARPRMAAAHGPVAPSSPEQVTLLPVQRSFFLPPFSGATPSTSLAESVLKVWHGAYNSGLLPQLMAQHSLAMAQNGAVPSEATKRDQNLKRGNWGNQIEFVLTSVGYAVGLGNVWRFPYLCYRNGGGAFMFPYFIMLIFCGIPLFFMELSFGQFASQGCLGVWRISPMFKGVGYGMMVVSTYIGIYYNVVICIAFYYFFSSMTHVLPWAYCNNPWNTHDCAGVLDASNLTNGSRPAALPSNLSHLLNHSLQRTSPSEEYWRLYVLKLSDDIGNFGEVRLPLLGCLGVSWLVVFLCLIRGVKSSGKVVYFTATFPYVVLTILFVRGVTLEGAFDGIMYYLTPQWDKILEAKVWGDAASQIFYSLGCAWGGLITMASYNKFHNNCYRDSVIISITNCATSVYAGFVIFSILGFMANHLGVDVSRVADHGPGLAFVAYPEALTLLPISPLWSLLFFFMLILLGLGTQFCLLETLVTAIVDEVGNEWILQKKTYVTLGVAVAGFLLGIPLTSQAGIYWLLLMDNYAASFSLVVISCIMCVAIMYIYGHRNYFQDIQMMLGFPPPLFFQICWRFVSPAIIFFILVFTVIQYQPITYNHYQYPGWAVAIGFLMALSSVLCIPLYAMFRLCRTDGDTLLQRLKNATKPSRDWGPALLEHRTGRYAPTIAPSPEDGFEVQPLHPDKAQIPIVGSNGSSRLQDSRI
Nature of the data set: Inhibition of glycine transporter-1B in human JAR cells assessed as reduction in [14C]glycine uptake preincubated for 10 mins followed by [14C]glycine addition measured after 3 hrs by scintillation proximity assay. The data set is classed as cell-based. An outline of the steps: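 Whole-cell SPA in JAR cells, which endogenously express hGlyT-1b. Cells (50,000 per well) were attached overnight in RPMI/10% FBS at 37 °C, 5% CO₂. [¹⁴C]glycine was then added and incubated 3 h at 37 °C. The assay window was set with unlabeled glycine. A reference standard ran on each plate. IC₅₀ values are means of n ≥ 2.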
On the technique in general: SPA uses beads or plates that emit light when radiolabelled molecules are held near them.

Data set [2] is described as follows: Metabolic stability in human liver microsomes assessed as parent compound remaining at 3 uM incubated for 60 mins by LC-MS analysis. It is filed as ADME, Microsome. The note with it: read-out: Stability. In general terms: Liver microsomes are vesicles of endoplasmic reticulum, rich in cytochrome P450 enzymes.
Data set [3] concerns the target T2, Sodium- and chloride-dependent glycine transporter 1 (Homo sapiens) (UniProt P48067).
T2 sequence (whole entry): T1 sequence (P48067 whole entry)
Nature of the data set: Competitive inhibition of glycine transporter-1 (unknown origin) expressed in HEK293 cells at 0.62 to 17 nM in presence of [3H]glycine by scintillation proximity assay. The data set is classed as cell-based. A digest of the protocol:
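Whole-cell SPA glycine transport with transfected HEK-293 cells expressing GlyT-1. Increasing [³H]-glycine concentrations were run at several fixed inhibitor concentrations to derive B_max and K_d for glycine and judge the binding mode.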

Here are results for two molecules from ChEMBL document CHEMBL4428077, “Synthesis and Biological Evaluation of N-((1-(4-(Sulfonyl)piperazin-1-yl)cycloalkyl)methyl)benzamide Inhibitors of Glycine Transporter-1” (J Med Chem, 2016).

Calls of active or inactive are those of the source. The calls are words filed in the database; no cut-off is given here.

Broadly, the IC50 is the concentration that inhibits the measured activity by half.

Turning to `Cn1cnc(S(=O)(=O)N2CCN(C3(CNC(=O)c4ccc(Cl)cc4Cl)CCCCC3)CC2)c1`, in data set [1], the IC50 came out at 2.14 nM. For the same molecule, in data set [2], the remaining at 1 h, 3 µM was determined as 5%.

With `CN(CC[C@@H](Oc1ccc(-c2ccccc2)cc1)c1ccc(F)cc1)CC(=O)O`, the inhibition result in data set [3] was “inactive”.
